For one compound, inhibition, Activity and EC50 results are on record in ChEMBL document CHEMBL4038317, “Discovery of a Benzamide Derivative That Protects Pancreatic β-Cells against Endoplasmic Reticulum Stress” (J Med Chem, 2017).

pEC50: −log10 of the molar value. Activity calls are given as the source filed them. The rule behind the calls is not given here.

Series [1] is filed under the species Rattus norvegicus. Nature of the series: Inhibition of tunicamycin ER stress-induced IRE1alpha activation in rat INS-1 cells assessed as suppression of tunicamycin-induced increase in XBP1 mRNA levels up to 10 uM after 8 hrs by qRT-PCR analysis. In kind it is cell-based. In short, it runs like this: (§1)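 INS-1 cells, 4×10^5 per well, were exposed to tunicamycin 0.1 μg/mL with compound or DMSO for 8 h. qRT-PCR for ATF4, CHOP, Bip, GRP94, or spliced XBP1 using splicing-specific primers. Values were normalized to cyclophilin A by ΔΔCt and given as fold over untreated control. Triplicate wells, 3 independent experiments.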
On the technique in general: In qPCR the cycle at which signal appears reflects the starting amount.

For series [2], the species on record is Rattus norvegicus. In words: Inhibition of IRE1alpha activation in rat INS-1 cells assessed as suppression of tunicamycin-induced increase in XBP1 mRNA levels up to 10 uM after 8 hrs by agarose gel electrophoresis method. The class given is cell-based. In short, it runs like this: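 INS-1 cells were exposed to tunicamycin 0.1 μg/mL with compound or DMSO for 8 h. Total XBP1 mRNA was amplified by RT-PCR, and the spliced and unspliced forms were separated electrophoretically.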

Series [3] deals with INS1. Nature of the series: Cytoprotective activity against tunicamycin ER stress-induced apoptosis in rat INS-1 cells assessed as TUNEL positive cells at 0.1 to 1 uM after 24 hrs by TUNEL/DAPI-based microscopic analysis (reference value: 7%). The class given is functional.
For series [4], the system named is INS1. In words: Cytoprotective activity against tunicamycin ER stress-induced apoptosis in rat INS-1 cells assessed as inhibition of tunicamycin-induced cleaved PARP expression up to 1 uM after 24 hrs by Western blot analysis. In kind it is functional, cell-based. In short, it runs like this: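 INS-1 cells, 8×10^5 per 60-mm dish, were exposed to tunicamycin 0.1 μg/mL plus compound or DMSO for 24 h. 20 μg lysate protein was run on 7% SDS-PAGE and immunoblotted for cleaved caspase-3 and PARP (1:1000), with α-tubulin as loading control; 3 independent experiments.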
(In general: Immunoblotting shows a protein as a band on a membrane.)

The test system of series [5] is INS1. Nature of the series: Protection against tunicamycin ER stress-induced suppression of INS1 mRNA expression in rat INS-1 cells up to 1 uM after 24 hrs by qRT-PCR analysis. In kind it is functional, cell-based. In short, it runs like this:
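INS-1 cells were exposed to tunicamycin 0.1 μg/mL with compound or DMSO for 24 h. INS1, INS2, PDX1 and MafA mRNA were measured by qRT-PCR and normalized to cyclophilin A by the comparative Ct method. Triplicate wells, 3 independent experiments.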

For series [6], the system named is INS1. In words: Cytoprotective activity in rat INS-1 cells assessed as protection against tunicamycin-induced ER stress-mediated reduction in cell viability after 3 days by CellTiter-Glo assay. As to conditions: INS1, 72 h. (ATP-based viability assays read luminescence as a measure of living cells.)
Series [7] has as its system INS1. Nature of the series: Effect on ATF4 mRNA level in rat INS-1 cells up to 10 uM after 8 hrs by qRT-PCR analysis. The class given is ADME, cell-based. To be noted: ins1, 8 h. In short, it runs like this: as §1
Series [8] relates to INS1. Nature of the series: Cytoprotective activity in rat INS-1 cells assessed as protection against tunicamycin-induced ER stress-mediated reduction reduction in cell viability up to 10 uM after 3 days by MTT assay. The class given is functional, cell-based. In short, it runs like this: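 INS-1 cells, 3×10^3 per well, were exposed to tunicamycin 0.1 μg/mL with compound for 72 h. MTT was added for 3 h at 37 °C, then crystal-dissolving solution for 4 h, and absorbance read at 570 nm. Triplicate wells, three independent experiments.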

Series [9] deals with Mus musculus. Nature of the series: Antidiabetic activity in STZ-induced diabetic C57BL/6 mouse model assessed as decrease in blood glucose level at 5 mg/kg, ip administrated qd with streptozotocin for 5 days followed by compound administration alone for 2 more weeks. To be noted: TDE = time-dependent effect. The class given is functional, organism-based.
The target in series [10] is T1, Cyclic AMP-dependent transcription factor ATF-6 alpha (Rattus norvegicus) (UniProt G3V909).
T1 sequence (whole entry): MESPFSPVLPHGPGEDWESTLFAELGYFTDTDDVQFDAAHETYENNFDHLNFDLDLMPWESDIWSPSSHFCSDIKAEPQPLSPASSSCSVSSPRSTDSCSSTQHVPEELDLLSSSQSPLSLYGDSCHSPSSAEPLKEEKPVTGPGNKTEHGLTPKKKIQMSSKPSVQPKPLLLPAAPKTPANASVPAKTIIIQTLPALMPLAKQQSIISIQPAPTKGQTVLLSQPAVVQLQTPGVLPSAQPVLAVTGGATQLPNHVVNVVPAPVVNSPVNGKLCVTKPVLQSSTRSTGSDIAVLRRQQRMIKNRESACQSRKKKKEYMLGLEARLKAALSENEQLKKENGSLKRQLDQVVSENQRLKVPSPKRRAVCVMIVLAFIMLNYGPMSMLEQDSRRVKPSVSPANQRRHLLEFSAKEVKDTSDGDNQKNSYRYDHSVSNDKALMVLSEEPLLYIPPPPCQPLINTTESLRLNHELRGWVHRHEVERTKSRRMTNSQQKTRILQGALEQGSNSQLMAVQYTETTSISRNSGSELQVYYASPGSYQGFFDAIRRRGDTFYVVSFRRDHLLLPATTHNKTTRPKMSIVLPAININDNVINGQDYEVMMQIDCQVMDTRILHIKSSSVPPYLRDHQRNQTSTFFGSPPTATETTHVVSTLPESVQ
Nature of the series: Inhibition of tunicamycin ER stress-induced ATF6 activation in rat INS-1 cells assessed as suppression of increase in […] mRNA levels up to 10 uM after 8 hrs by qRT-PCR analysis. In kind it is cell-based. In short, it runs like this: as §1

Series [11] relates to Mus musculus. In words: Antidiabetic activity in STZ-induced diabetic overnight fasted C57BL/6 mouse model assessed as blood glucose level at 5 mg/kg, ip administrated qd with streptozotocin for 5 days followed by compound administration alone for 2 more weeks measured at 15 mins post last dose relative to control. In kind it is functional, organism-based. In short, it runs like this: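 Same STZ/compound i.p. regimen in male C57BL/6 mice, vehicle group as control. Intraperitoneal glucose tolerance test in overnight-fasted mice: glucose 2 g/kg i.p., blood glucose read at set times after the glucose load.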

As a reminder, the pEC50 is the EC50 on a negative log10 scale, so that one unit is a factor of ten. With `O=C(NCc1ccc(C(F)(F)F)cc1)c1cccc(CN2CCCCC2)c1`, the inhibition result (in the series filed under Rattus norvegicus [1]; in the series filed under Rattus norvegicus [2]; with INS1 [4]; in [10]) was “Active” throughout. Moreover, the Activity with INS1 [3] is 0.5%; in the series on INS1 [7], “Non-Toxic”; with Mus musculus [9], “Tde”. Also, the outcome in the series with INS1 [5], with INS1 [8] and with Mus musculus [11] was Active. For the same compound, the pEC50 with INS1 [6] was 7.52.
